For one series, the target named is FGFR1 (Homo sapiens, UniProt P11362). The experiment in a line: Kinase inhibition assay. The format is biochemical. As to conditions: for inhibition at 0.01 µM / inhibition at 0.1 µM / inhibition at 1 µM: read-out: FGFR1 inhibition rate (%).
In another series the test system is SNU16 cancer cell lines. Put plainly: Cell proliferation assay. The format is cell-based.
A short description of series [1]: Whole blood stability assay. It is filed as in vitro ADME, BALB/c nude mice. As to conditions: BALB/c nude, mouse, fresh whole blood. The method in brief:
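Fresh BALB/c nude mouse blood was prewarmed 10 min at 37 °C, then spiked with test compound from a DMSO working solution. Aliquots taken at 0, 0.5, 1, 2 and 5 h were quenched with acetonitrile, centrifuged, and the supernatant diluted in acetonitrile/water. Remaining parent was quantified by UPLC–MS/MS (MRM). GSH adduct was monitored in negative-mode MRM (product ion m/z 272). Triplicates.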

In the next series the test system is UMUC14 cells. The experiment in a line: Cell proliferation assay, UMUC14. It is filed as cell-based. As to conditions: read-out: UMUC14 IC50; FGFR3 mutation.
The subject of a further series is NCI-H1581 xenograft. The experiment in a line: In vivo antitumor activity, NCI-H1581 xenograft mouse model. More on the design: species or system nude mice (BALB/c). As to conditions: 12.5 mg/kg, 20 days.
A further series relates to H1581 cells. The experiment in a line: Cell proliferation assay, H1581. The format is cell-based. As to conditions: read-out: H1581 IC50; FGFR1 amplification.
The next series deals with KG1 cells. Put plainly: Cell proliferation assay, KG1. As to conditions: read-out: KG1 IC50; FGFR1OP2-FGFR1 (FGFR1-translocated). The format is cell-based.
The next series deals with BaF3/TEL-KDR cell. Put plainly: Cell proliferation assay, BaF3/TEL-KDR. The format is cell-based. As to conditions: read-out: BaF3/TEL-KDR IC50.
The next series relates to BaF3/TEL-FGFR1 cell. The experiment in a line: Cell proliferation assay, BaF3/TEL-FGFR1. It is filed as cell-based. As to conditions: read-out: BaF3/TEL-FGFR1 IC50.
[2] abbreviates: Homo sapiens, SNU-16, read-out: SNU16 IC50.

Where “and” joins values, the source holds several entries; their conditions need not be identical. Identical values can stand only once. Like-named read-outs stand apart in the source and are kept apart here.

Chain of FGFR1 (P11362 22-822): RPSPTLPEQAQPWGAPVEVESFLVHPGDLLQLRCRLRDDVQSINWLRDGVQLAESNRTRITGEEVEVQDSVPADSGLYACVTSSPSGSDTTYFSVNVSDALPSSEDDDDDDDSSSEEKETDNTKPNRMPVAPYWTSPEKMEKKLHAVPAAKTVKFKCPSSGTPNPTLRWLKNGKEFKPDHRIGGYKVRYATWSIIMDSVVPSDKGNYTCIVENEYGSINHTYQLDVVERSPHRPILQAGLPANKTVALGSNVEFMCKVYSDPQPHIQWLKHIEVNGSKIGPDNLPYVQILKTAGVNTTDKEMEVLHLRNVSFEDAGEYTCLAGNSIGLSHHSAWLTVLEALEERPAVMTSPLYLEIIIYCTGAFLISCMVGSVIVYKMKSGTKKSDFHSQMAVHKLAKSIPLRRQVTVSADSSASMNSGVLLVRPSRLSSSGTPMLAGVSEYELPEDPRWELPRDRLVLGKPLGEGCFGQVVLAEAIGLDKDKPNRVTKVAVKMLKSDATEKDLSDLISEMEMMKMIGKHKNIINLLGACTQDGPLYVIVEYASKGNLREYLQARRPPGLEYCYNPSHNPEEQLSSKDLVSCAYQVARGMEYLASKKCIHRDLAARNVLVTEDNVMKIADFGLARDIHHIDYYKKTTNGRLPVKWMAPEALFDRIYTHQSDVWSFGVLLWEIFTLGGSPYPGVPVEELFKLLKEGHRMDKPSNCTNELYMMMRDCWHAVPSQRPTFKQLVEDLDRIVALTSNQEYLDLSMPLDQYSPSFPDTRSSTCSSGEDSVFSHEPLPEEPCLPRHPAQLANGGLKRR

As for `Nc1n[nH]c(=O)c2nn(-c3ccccc3)c(-c3ccco3)c12` [Compound 6], at FGFR1, the inhibition at 0.01 µM stood at 18.6%, the inhibition at 0.1 µM was 19.6% and the inhibition at 1 µM amounted to 22.9%.

As for `Nc1n[nH]c(=O)c2nn(-c3ccccc3)c(-c3ccccc3)c12` [Compound 7], at FGFR1, the inhibition at 0.01 µM stood at 22.9%, the inhibition at 0.1 µM is 20.4% and the inhibition at 1 µM came out at 19.9%.

The compound `COc1ccc2c(C)c(-c3c4c(N)n[nH]c(=O)c4nn3-c3ccccc3)oc2c1` [Compound 8d] returned an IC50 against FGFR1 of 0.0677 ± 0.0039 µM.

`COc1ccc2oc(-c3c4c(N)n[nH]c(=O)c4nn3-c3ccccc3)c(C)c2c1` [Compound 8f] registered an IC50 against FGFR1 of 0.0775 ± 0.0147 µM.

Regarding `Cc1c(-c2c3c(N)n[nH]c(=O)c3nn2-c2ccccc2)oc2cc(Cl)ccc12` [Compound 8i], in the series with SNU16 cancer cell lines (Homo sapiens, SNU-16, read-out: SNU16 proliferation inhibition), the inhibition at 1 µM turned out to be 49.7%. The inhibition at 0.1 µM at FGFR1 was 64.2%.

`Cc1c(-c2c3c(N)n[nH]c(=O)c3nn2-c2ccccc2)oc2ccc(Cl)cc12` [Compound 8j] had an IC50 against FGFR1 of 0.0564 ± 0.0158 µM.

As for `Cc1c(-c2c3c(N)n[nH]c(=O)c3nn2-c2ccccc2)oc2ccc(Br)cc12` [Compound 8m], the IC50 was greater than 1 µM in the series on SNU16 cancer cell lines (setting [2]) and 0.0668 ± 0.0165 µM on FGFR1.

For `Cc1c(-c2c3c(N)n[nH]c(=O)c3nn2-c2ccccc2)oc2c(Cl)cccc12` [Compound 8p], the inhibition at 0.1 µM at FGFR1 came to 38.1%.

On to `CC(=O)Nc1ccc(-n2nc3c(=O)[nH]nc(N)c3c2-c2oc3ccc(C)cc3c2C)cc1` [Compound 9j], for which, on FGFR1, the inhibition at 0.1 µM amounted to 76.4%.

In the case of `Cc1ccc2oc(-c3c4c(N)n[nH]c(=O)c4nn3-c3ccc(CNC(=O)OCc4ccccc4)cc3)c(C)c2c1` [Compound 9m], at FGFR1, the IC50 amounted to 0.0138 ± 0.0013 µM.

Turning to `CCC(=O)Nc1ccc(-n2nc3c(=O)[nH]nc(N)c3c2-c2oc3ccc(C)cc3c2C)cc1` [Compound 9o], the inhibition at 0.1 µM at FGFR1 is 66.2%.

With `Cc1ccc2oc(-c3c4c(N)n[nH]c(=O)c4nn3Cc3ccc([N+](=O)[O-])cc3)c(C)c2c1` [Compound 9w], the inhibition at 0.1 µM on FGFR1 turned out to be 16.9%.

For the compound `CCCCNc1cc(F)c(-n2nc3c(=O)[nH]nc(N)c3c2-c2oc3ccc(C)cc3c2C)c(F)c1` [Compound 9z], the IC50 in the series on SNU16 cancer cell lines (setting [2]) is greater than 1 µM. The inhibition at 0.1 µM at FGFR1 stood at 73.9%.

Compound `C/C=C/C(=O)Nc1ccc(-n2nc3c(=O)[nH]nc(N)c3c2-c2oc3ccc(C)cc3c2C)cc1` [Compound 10b] gave a half-life at 1 μmol/L in [1] of 71.2 h.

As to `C=CC(=O)Nc1cccc(-n2nc3c(=O)[nH]nc(N)c3c2-c2oc3ccc(C)cc3c2C)c1` [Compound 10l], the IC50 with SNU16 cancer cell lines (setting [2]) came to 0.66 ± 0.322 µM.

With AZD4547, the IC50 was 0.0064 ± 0.0013 µM with UMUC14 cells; 0.0598 ± 0.0081 µM in the series on H1581 cells; 0.0037 µM and 0.005 µM with SNU16 cancer cell lines (read-out: SNU16 IC50, FGFR2 amplification SNU16 cell line); 0.0037 ± 0.0006 µM in the series with KG1 cells; 0.417 ± 0.01 µM with BaF3/TEL-KDR cell; 0.0005 µM in the series with BaF3/TEL-FGFR1 cell. In the series on NCI-H1581 xenograft, the “TGI (tumor weight inhibition rate at the treatment endpoint)” value amounted to 65.6%.

As usually defined, the half-life is the time in which the quantity being followed falls by half. A low value points to rapid decline.

For the origin of these results see paper PMC7982429 (Acta Pharmaceutica Sinica. B, 2020).
